Results from different studies.
Each line is one published result; the experiments were not run side by side.
Target: Mitogen-activated protein kinase 13 (MAPK13, Homo sapiens, UniProt O15264)
Residues used in one study (O15264 1-365): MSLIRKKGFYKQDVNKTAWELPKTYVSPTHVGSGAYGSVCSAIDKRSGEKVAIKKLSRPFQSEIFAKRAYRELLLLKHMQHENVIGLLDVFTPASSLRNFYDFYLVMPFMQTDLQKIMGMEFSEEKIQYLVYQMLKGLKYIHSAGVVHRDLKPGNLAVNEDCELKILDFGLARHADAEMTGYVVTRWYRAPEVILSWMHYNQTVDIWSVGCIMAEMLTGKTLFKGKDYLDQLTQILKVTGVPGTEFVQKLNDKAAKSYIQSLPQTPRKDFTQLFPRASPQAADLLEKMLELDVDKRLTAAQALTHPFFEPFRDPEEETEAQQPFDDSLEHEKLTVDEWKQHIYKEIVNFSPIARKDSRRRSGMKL

Compound | observed | method | tested at | remaining binding [%]
CN(CCCC(F)(F)F)c1nccc(-c2cnn3ncccc23)n1 | binding | – | 1 µM | 100
c1cncc(-c2cccc(Nc3nccc(NC4CCCCC4)n3)c2)c1 | binding | competition with immobilised ligand | 10 µM | 86
O=C(NCCCN1CCOCC1)c1ccc(Nc2nccc(-c3cc4ccccc4s3)n2)cc1 | binding | competition with immobilised ligand | 1 µM | 100
CCS(=O)(=O)c1cc2cc(C[C@](O)(CC(C)(C)c3ccc(F)cc3C(N)=O)C(F)(F)F)[nH]c2cn1 | cell-free assay | competition with immobilised ligand | 1 µM | 100
C[C@@H](c1ccc(-n2cnc3c(N)ncnc32)cc1)N1CCc2nn(C)c(Cc3ccccc3)c2C1=O | binding | competition with immobilised ligand | 0.1 µM | 83
O=C(NCCCN1CCOCC1)c1ccc(Nc2ncc(Cl)c(-c3ccc(Cl)s3)n2)cc1 | binding | competition with immobilised ligand | 1 µM | 100
CN(C)c1nccc(-c2cnn3ncccc23)n1 | binding | – | 1 µM | 100
O=C(c1ccc(Nc2ncc(Cl)c(-c3ccc(Cl)s3)n2)cc1)N1CCC(N2CCCC2)CC1 | binding | competition with immobilised ligand | 1 µM | 100
O=C(Nc1c[nH]nc1C(=O)NC1CCNCC1)c1cc(F)cc(F)c1 | binding | competition with immobilised ligand | 1 µM | 92
COc1ccc2c(c1)O[C@H](c1ccc(OC)c(OC)c1)C[C@@H]2NC(=O)C1(c2ccc3c(c2)OC(F)(F)O3)CC1 | cell-free assay | competition with immobilised ligand | 1 µM | 100
CC1CCCN1c1nccc(-c2cnn3ncccc23)n1 (stereo not shown) | binding | – | 1 µM | 100
CN([C@@H]1CCc2c(CC(=O)O)c3cc(S(C)(=O)=O)ccc3n2C1)S(=O)(=O)c1ccc(F)cc1 | cell-free assay | competition with immobilised ligand | 1 µM | 68
N[C@@H]1CCN(c2nccc(-c3cnn4ncccc34)n2)C1 | binding | – | 1 µM | 100
CNC(=O)[C@@H]1CC[C@@H](n2c(-c3ccc4cnccc4c3)nc3ccc(C(=O)NCc4cccc(C(N)=O)c4)cc32)C1 | binding | competition with immobilised ligand | 1 µM | 100
O=C(O)[C@H]1[C@H](Cn2nnc3ccccc3c2=O)CC[C@@H]1C(=O)c1ccc(OCCC2CCOCC2)cc1 | cell-free assay | competition with immobilised ligand | 1 µM | 97
C=CC(=O)N1CCC(C(=O)NCC(=O)N2CCN(c3nc(-c4cnc(N)nc4C(F)F)nc(N4CCOCC4)n3)CC2)CC1 | binding | competition with immobilised ligand | 1 µM | 99
O=C(Nc1cnc(Oc2ccc(F)cc2)nc1)N1CCc2ncccc2[C@@H]1c1ccc(F)cc1 | cell-free assay | competition with immobilised ligand | 1 µM | 100
CCN1CCN(Cc2ccc(C(=O)Nc3ccc(C)c(Oc4ccc5c(c4)CC(=O)N5)c3)cc2C(F)(F)F)CC1 | binding | competition with immobilised ligand | 1 µM | 100
C[C@@H]1CCN(c2nccc(-c3cnn4ncccc34)n2)C1 | binding | – | 1 µM | 93
NS(=O)(=O)c1cc(NC(=O)C2(c3ccccc3Cl)CC2)ccc1Oc1cccc(Cl)c1 | cell-free assay | competition with immobilised ligand | 1 µM | 88
F[C@@H]1CCN(c2nccc(-c3cnn4ncccc34)n2)C1 | binding | – | 1 µM | 67
CS(=O)(=O)NCC[C@H](NC(=O)c1cncc2c1cnn2-c1ccc(F)cc1)c1ccnc(S(C)(=O)=O)c1 | cell-free assay | competition with immobilised ligand | 1 µM | 100
